The values below come from ChEMBL document CHEMBL1240531, “Effects of conformational restriction of 2-amino-3-benzoylthiophenes on A(1) adenosine receptor modulation” (J Med Chem, 2010).

For assay [1], the target named is T1, Adenosine receptor A1 (Homo sapiens) (UniProt P30542).
T1 sequence (whole entry): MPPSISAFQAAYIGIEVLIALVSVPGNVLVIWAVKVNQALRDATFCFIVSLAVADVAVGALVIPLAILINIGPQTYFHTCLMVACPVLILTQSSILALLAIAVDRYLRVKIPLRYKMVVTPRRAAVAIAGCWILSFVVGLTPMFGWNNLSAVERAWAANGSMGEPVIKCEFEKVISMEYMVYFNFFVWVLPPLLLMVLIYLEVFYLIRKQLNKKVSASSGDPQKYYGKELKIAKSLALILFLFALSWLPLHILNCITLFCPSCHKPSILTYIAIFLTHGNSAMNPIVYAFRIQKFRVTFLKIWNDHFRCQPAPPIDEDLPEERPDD
Put plainly: Allosteric enhancement of human adenosine A1 receptor expressed in CHO FlpIn cells assessed as potentiation of N(6)-(R-phenylisopropyl)adenosine-induced ERK1/2 phosphorylation at 10 uM relative to N(6)-(R-phenylisopropyl)adenosine. Type of assay: cell-based.

Assay [2] addresses T1, Adenosine receptor A1 (Homo sapiens). Put plainly: Allosteric enhancement of human adenosine A1 receptor expressed in CHO FlpIn cells assessed as increase of ERK1/2 phosphorylation at 3 to 10 uM relative to N(6)-(R-phenylisopropyl)adenosine. Type of assay: cell-based.
The target is the same in assay [3]. Briefly: Allosteric enhancement of human adenosine A1 receptor expressed in CHO FlpIn cells assessed as potentiation of N(6)-(R-phenylisopropyl)adenosine-induced ERK1/2 phosphorylation at 3 uM relative to N(6)-(R-phenylisopropyl)adenosine. Type of assay: cell-based.
The target of assay [4] is T2, Adenosine receptor A1 (Rattus norvegicus) (UniProt P25099).
T2 sequence (whole entry): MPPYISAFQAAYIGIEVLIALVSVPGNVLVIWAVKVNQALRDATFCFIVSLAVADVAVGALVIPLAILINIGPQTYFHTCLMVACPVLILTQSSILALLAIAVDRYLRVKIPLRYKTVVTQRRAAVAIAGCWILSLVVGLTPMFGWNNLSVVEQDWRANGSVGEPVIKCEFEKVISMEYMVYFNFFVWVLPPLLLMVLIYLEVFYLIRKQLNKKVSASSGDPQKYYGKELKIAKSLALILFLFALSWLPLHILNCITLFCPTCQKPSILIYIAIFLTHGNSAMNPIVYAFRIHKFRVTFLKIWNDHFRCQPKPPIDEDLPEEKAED
Briefly: Allosteric enhancement of human adenosine A1 receptor in rat brain membranes assessed as increase of [3H]N6-cyclohexyladenosine binding at 100 uM relative to control. Type of assay: cell membranes.

Assay [5] addresses T3, Adenosine receptor A1 (Homo sapiens, UniProt P30542).
T3 sequence (P30542 whole entry): T1 sequence (whole entry)
Briefly: Antagonist activity at human adenosine A1 receptor expressed in CHO FlpIn cells assessed as inhibition of N(6)-(R-phenylisopropyl)adenosine-induced ERK1/2 phosphorylation. Type of assay: functional, cell-based. Particulars: read-out: pA2 (converted). An outline of the steps:
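Human A1AR FlpIn-CHO cells were pretreated with 1 U/mL adenosine deaminase for 30 min, then with test ligand over a concentration range for 30 min at 37 °C. R-PIA was then added for 5 min stimulation. Lysates were assayed for phospho-ERK1/2 by AlphaScreen SureFire. Response was expressed as percent of the 6 min 3% FBS response. Three experiments in triplicate, mean ± SEM. Curves were fitted globally to a competitive or allosteric model.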

In the case of `Nc1sc(-c2ccccc2)c2c1C(=O)c1ccccc1-2`, the Activity in assay [1] was 3%; in assay [2], 5%; in assay [3], 19%.
On to `CN(C)c1ccc(-c2sc(N)c3c2-c2ccccc2C3=O)cc1`, for which the Activity in assay [1] amounted to 32%; in assay [2], 5%; in assay [3] it was 48%.
In the same order, the values of `Nc1sc2c(c1C(=O)c1ccc(Cl)cc1)-c1cccc(C(F)(F)F)c1C2` are 73%, 5% and 65%.
With `Nc1ccccc1C(=O)c1ccccc1`, in assay [4], the Activity worked out at 34%.
On to `Nc1cccc2c1C(=O)c1ccccc1-2`, for which the Activity in assay [4] is 122%.
Consider `COc1ccc(-c2sc(N)c3c2-c2ccccc2C3=O)cc1`, for which the results for the Activity in assay [1], in assay [2] and in assay [3] were 18%, 5% and 37%, respectively.
In the case of `Nc1sc(-c2ccc(C(=O)O)cc2)cc1C(=O)c1ccc(Cl)cc1`, the Activity in assay [1] was found to be 29%; in assay [2], 5%; in assay [3] it was 27%.
As to `Nc1sc(-c2ccc(C(=O)O)cc2)cc1C(=O)c1ccccc1`, the Activity in assay [1] was 27%; in assay [2], 5%; in assay [3], 51%.
For `CN(C)c1ccc(-c2cc(C(=O)c3ccc(Cl)cc3)c(N)s2)cc1` the same measures were 41%, 5% and 56%.
As to `Nc1scc2c1C(=O)c1c(Cl)cccc1-2`, the Activity in assay [1] came to 38%; in assay [2], 5%; in assay [3], 45%.
Consider `Nc1sc2c(c1C(=O)c1ccccc1)-c1ccccc1C2`, for which the values for the Activity in assay [1], in assay [2] and in assay [3] were 9%, 5% and 23%, respectively.
For the compound `Nc1sc2c(c1C(=O)c1ccc(Cl)cc1)-c1ccccc1C2`, the values for the Activity in assay [1], in assay [2] and in assay [3] were 84%, 20% and 81%, respectively.
Consider `Nc1sc2c(c1C(=O)c1ccccc1)-c1cccc(C(F)(F)F)c1C2`, for which the figures for the Activity in assay [1], in assay [2] and in assay [3] were 49%, 5% and 56%, respectively.
In the case of `CN(C)c1ccc(-c2cc(C(=O)c3ccccc3)c(N)s2)cc1`, the Activity in assay [1] is 29%; in assay [2] it was 5%; in assay [3] it was 50%.
As for `Nc1sc(-c2ccc(C(=O)O)cc2)c2c1C(=O)c1ccccc1-2`, the Activity was 7% in assay [1], 5% in assay [2] and 19% in assay [3].
Regarding `Nc1sccc1C(=O)c1ccccc1`, the Activity is 30% in assay [1], 5% in assay [2], 48% in assay [3] and 59% in assay [4].
In the case of `Nc1sc(-c2ccccc2)cc1C(=O)c1ccc(Cl)cc1`, the Activity was determined as 16% in assay [1], 5% in assay [2] and 46% in assay [3].
Turning to `Nc1scc2c1C(=O)c1ccc(Cl)cc1-2`, the figures for the Activity in assay [1], in assay [2] and in assay [3] were 29%, 20% and 56%, respectively.
On to `Nc1scc2c1C(=O)c1ccccc1-2`, for which the Activity in assay [1] is 27%; in assay [2] it was 5%; in assay [3] it was 45%.
For `Nc1sc(-c2ccncc2)c2c1C(=O)c1ccccc1-2` the same measures were 17%, 5% and 28%.
Take `Nc1sc(-c2cncnc2)cc1C(=O)c1ccccc1`: the results for the Activity in assay [1], in assay [2] and in assay [3] were 2%, 5% and 18%, respectively.
For `Nc1sccc1C(=O)c1ccc(Cl)cc1`, the Activity in assay [1] stood at 40%; in assay [2], 5%; in assay [3], 50%.
In the case of `Nc1sc2c(c1C(=O)c1ccccc1)-c1cc(C(F)(F)F)ccc1C2`, the Activity is 38% in assay [1], 5% in assay [2] and 52% in assay [3].
Turning to `COc1ccc(-c2cc(C(=O)c3ccc(Cl)cc3)c(N)s2)cc1`, the Activity in assay [1] was determined as 29%; in assay [2], 5%; in assay [3], 51%.
With `Nc1sc(-c2cncnc2)cc1C(=O)c1ccc(Cl)cc1`, the Activity in assay [1] worked out at 4%; in assay [2], 5%; in assay [3] it was 7%. Moreover, the Kb in assay [5] is 145 nM.
For `Nc1sc(-c2cncnc2)c2c1C(=O)c1ccccc1-2`, the Activity in assay [1] was 7%; in assay [2], 5%; in assay [3], 19%. Besides, the Kb in assay [5] was 646 nM.
In the same order, the values of `Nc1sc(-c2ccccc2)cc1C(=O)c1ccccc1` are 1%, 5%, 12% and 209 nM.
Regarding `Nc1sc2c(c1C(=O)c1ccc(Cl)cc1)-c1cc(C(F)(F)F)ccc1C2`, the Activity was 73% in assay [1], 5% in assay [2] and 62% in assay [3].
For `Nc1sc(-c2ccncc2)cc1C(=O)c1ccccc1` the same measures were 17%, 5% and 23%.
As to `Nc1sc(-c2ccncc2)cc1C(=O)c1ccc(Cl)cc1`, the Activity in assay [1] is 17%; in assay [2] it was 5%; in assay [3], 44%.
Consider `COc1ccc(-c2cc(C(=O)c3ccccc3)c(N)s2)cc1`, for which the results for the Activity in assay [1], in assay [2] and in assay [3] were 14%, 5% and 31%, respectively.
